The values below come from ChEMBL document CHEMBL3244105, “Antiparasitic agents. 3. Synthesis and anthelmintic activities of novel 2-pyridinyl-5-isothiocyanatobenzimidazoles” (1979).

The source made the active and inactive calls. The rule behind the calls is not given here.

Experiment [1] concerns Rodentolepis nana. Put plainly: Anthelmintic activity against Hymenolepis nana infected in CF1 mouse assessed as clearance of worm burden assessed as clearance of worm burden at 0.2% dosed through diet for 4 days dosed 16 days post infection by press-plate technique. Format: functional. Put shortly:
(§1)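 Primary oral mouse screen. Compound was given mixed in the diet. Tapeworm (taeniacidal) and N. dubius nematode activity were each scored as percent clearance of worms.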

Experiment [2] concerns gastrointestinal nematodes (Ovis aries). Kind of experiment: Anthelmintic activity against gastrointestinal nematodes infected in sheep assessed as reduction of fecal egg count at 50 mg/kg, po measured up to 7 days relative to control. Also noted: scale not given: the % may be the effect or the level left.
For experiment [3] the test system is unchanged. Kind of experiment: Anthelmintic activity against gastrointestinal nematodes infected in sheep assessed as reduction of fecal egg count at 200 mg/kg, po measured up to 7 days relative to control. Also on record: scale not given: the % may be the effect or the level left.
Experiment [4] shares this test system. Put plainly: Anthelmintic activity against gastrointestinal nematodes infected in sheep assessed as reduction of fecal egg count at 25 mg/kg, po measured up to 7 days relative to control. Also noted: scale not given: the % may be the effect or the level left.
Experiment [5] has as its system Heligmosomoides polygyrus. Put plainly: Nematocidal activity against Nematospiroides dubius infected in CF1 mouse assessed as clearance of worm burden at 0.03% dosed through diet for 4 days dosed 16 days post infection by press-plate technique. Format: functional, organism-based. Put shortly:
as §1

Experiment [6] deals with Rodentolepis nana. Kind of experiment: Anthelmintic activity against Hymenolepis nana infected in CF1 mouse assessed as clearance of worm burden at 0.03% dosed through diet for 4 days dosed 16 days post infection by press-plate technique. It is filed as functional, organism-based. The method, boiled down:
as §1

Experiment [7] has as its system Heligmosomoides polygyrus. Kind of experiment: Nematocidal activity against Nematospiroides dubius infected in CF1 mouse assessed as clearance of worm burden at 0.2% dosed through diet for 4 days dosed 16 days post infection by press-plate technique. It is filed as functional. Put shortly: as §1
For experiment [8], the system named is gastrointestinal nematodes (Ovis aries). Kind of experiment: Anthelmintic activity against gastrointestinal nematodes infected in sheep assessed as reduction of fecal egg count at 43 mg/kg, po measured up to 7 days relative to control. Also noted: scale not given: the % may be the effect or the level left.
Another experiment relates to Taenia pisiformis. Kind of experiment: Anthelmintic activity against Taenia pisiformis infected in dog assessed as reduction of fecal egg count. Format: functional, organism-based.
A further experiment relates to Moniezia. Put plainly: Anthelmintic activity against Moniezia sp. infected in sheep assessed as reduction of fecal egg count. It is filed as functional.

As to `S=C=Nc1ccc2[nH]c(-c3ccccn3)nc2c1` [listing 1 of 2 here], the Activity in the experiment on Rodentolepis nana [1] came out at 100%; in experiment [2], 100%; in experiment [3] it was 100%; in experiment [4] it was 11%.

As for `CCCCc1ccc2[nH]c(NC(=O)OC)nc2c1`, the result (in [5]; in the experiment on Rodentolepis nana [6]) was Active.

Regarding `S=C=Nc1ccc2[nH]c(-c3cscn3)nc2c1`, the Activity with Rodentolepis nana [1] is reported as 100%; in [7], 90%.

`S=C=Nc1ccc2[nH]c(-c3ccccc3)nc2c1`: the Activity in the experiment with Rodentolepis nana [1] is given as 100%; in [2] it was 0%. Also, the outcome in [7] was inactive.

For `c1ccc(-c2nc3ccccc3[nH]2)nc1`, the Activity in the experiment on Rodentolepis nana [1] amounted to 0%; in experiment [2] it was 28%. For the same compound, the result in experiment [7] was inactive.

For the compound `S=C=Nc1ccc2[nH]c(-c3cc(Cl)ccn3)nc2c1`, the Activity in the experiment on Rodentolepis nana [1] is recorded as 75%; in [2] it was 0%. Besides, in experiment [7], the result was inactive.

As for `Cc1ccnc(-c2nc3cc(N=C=S)ccc3[nH]2)c1`, the Activity in the experiment on Rodentolepis nana [1] came to 25%; in experiment [2] it was 0%. In experiment [7], the result was inactive.

For the compound `Cn1c(-c2cccc[n+]2C)nc2cc(N=C=S)ccc21.[I-]`, in the experiment with Rodentolepis nana [1], the Activity worked out at 0%. Also, the result in experiment [7] was inactive.

As to `Cc1ccc(S(=O)(=O)O)cc1.S=C=Nc1ccc2[nH]c(-c3ccccn3)nc2c1`, the results for the Activity (with Rodentolepis nana [1]; in [2]) were 100% and 0%, respectively.

For `S=C=Nc1cccc2[nH]c(-c3ccccn3)nc12`, the results for the Activity (with Rodentolepis nana [1]; in experiment [2]) were 25% and 83%, respectively. In experiment [7], the result was inactive.

Consider `S=C=Nc1ccnc(-c2nc3cc(N=C=S)ccc3[nH]2)c1`, for which the Activity (with Rodentolepis nana [1]; in experiment [2]) was 0% each time. The outcome in experiment [7] was inactive.

For the compound `S=C=Nc1cc2nc(-c3ccccn3)[nH]c2cc1Cl`, the results for the Activity (in the experiment with Rodentolepis nana [1]; in experiment [2]) were 50% and 15%, respectively. Also, in experiment [7], the result was inactive.

Regarding `Cl.S=C=Nc1ccc2[nH]c(-c3ccccn3)nc2c1`, the results for the Activity (with Rodentolepis nana [1]; in experiment [2]) were 75% and 95%, respectively.

For the compound `Cc1cccc(-c2nc3cc(N=C=S)ccc3[nH]2)n1`, the Activity in the experiment on Rodentolepis nana [1] is 75%; in [2], 52%. The result in experiment [7] was inactive.

On to `c1ccc(-c2nc3ccccc3[nH]2)cc1`, for which the Activity in the experiment on Rodentolepis nana [1] amounted to 25%; in [2], 17%. Moreover, the result in experiment [7] was inactive.

For the compound `S=C=Nc1ccnc(-c2nc3ccccc3[nH]2)c1`, the Activity is reported as 50% in the experiment on Rodentolepis nana [1] and 0% in [2]. The outcome in experiment [7] was inactive.

Turning to `[O-][n+]1ccccc1-c1nc2cc(N=C=S)ccc2[nH]1`, the Activity with Rodentolepis nana [1] worked out at 100%; in experiment [8], 9%. Moreover, the outcome in [7] was inactive.

Regarding `S=C=Nc1ccc2[nH]c(-c3ccccn3)nc2c1` [listing 2 of 2 here], the outcome (in experiment [7]; in the experiment with Taenia pisiformis; in the experiment with Moniezia) was inactive.

`S=C=Nc1ccc2[nH]c(-c3ccncc3)nc2c1`: the Activity (with Rodentolepis nana [1]; in experiment [2]) was 0% throughout. For the same compound, the result in experiment [7] was inactive.

Take `S=C=Nc1ccc2[nH]c(-c3cccnc3)nc2c1`: the results for the Activity (in the experiment with Rodentolepis nana [1]; in experiment [3]) were 100% and 71%, respectively. Further, the result in experiment [7] was inactive.

Regarding `COc1ccnc(-c2nc3cc(N=C=S)ccc3[nH]2)c1`, the Activity in the experiment on Rodentolepis nana [1] came out at 75%; in experiment [2], 0%. For the same compound, in [7], the outcome was inactive.
